FXIIa inh: inhibitors of human coagulation factor XIIa; P00748; purified FXIIa, Boc-QGR-AMC fluorogenic substrate, 2 h; inhibition, % at 5 µM; 0.3% of 220,000 active; AID 800; in the data active = inhibition above about 40%
Target sequence (P00748 20-372 limits assumed): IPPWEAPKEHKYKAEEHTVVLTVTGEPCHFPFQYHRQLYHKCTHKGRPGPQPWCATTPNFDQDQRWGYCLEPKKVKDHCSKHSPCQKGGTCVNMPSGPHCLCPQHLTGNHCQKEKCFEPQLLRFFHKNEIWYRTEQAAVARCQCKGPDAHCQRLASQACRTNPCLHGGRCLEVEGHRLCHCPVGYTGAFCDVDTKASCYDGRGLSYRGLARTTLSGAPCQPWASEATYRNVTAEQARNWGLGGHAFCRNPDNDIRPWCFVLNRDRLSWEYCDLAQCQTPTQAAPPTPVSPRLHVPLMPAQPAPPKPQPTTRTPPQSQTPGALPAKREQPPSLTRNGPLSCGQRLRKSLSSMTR
Target sequence (P00748 373-615 limits assumed): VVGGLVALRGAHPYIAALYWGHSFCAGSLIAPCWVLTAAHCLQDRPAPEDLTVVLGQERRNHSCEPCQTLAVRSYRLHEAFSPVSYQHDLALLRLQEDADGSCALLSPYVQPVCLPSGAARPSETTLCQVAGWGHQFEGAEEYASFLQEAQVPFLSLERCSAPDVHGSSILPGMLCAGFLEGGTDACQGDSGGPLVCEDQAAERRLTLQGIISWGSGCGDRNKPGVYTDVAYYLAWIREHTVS
hK5 inh: kallikrein 5 (human) inhibition; recombinant hK5, fluorogenic AMC substrate cleavage; inhibition, % at 5 µM; 0.59% of 210,000 active; AID 873;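 active = inhibition of 40% or more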
FXIa inh 1536: blocks human coagulation factor XIa protease activity | P03951 | purified FXIa, Boc-Glu-Ala-Arg-AMC fluorogenic substrate | inhibition, % at 5 µM | 0.14% of 220,000 active | AID 798;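 active = inhibition of at least 40%; inactive = inhibition below 40%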;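 also: fluorescence of freed AMC excited at 355 nm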
EP2 modulator: modulates human prostaglandin E2 receptor EP2 signaling. EP2-expressing cells, cAMP HTRF FRET, PGE2 co-stimulation. induction, % at 25 µM. 0.83% of 260,000 active. AID 940;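 active = compounds whose cAMP rise, as percent of the full-agonist control response, exceeds 60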;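 also: rat C6 glioma line stably carrying human EP2 under a CMV promoter; the protocol text gives 20 µM as final concentration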
thrombin 1536: thrombin (human) inhibition; 0.26% of 220,000 active; alpha-thrombin, Boc-VPR-AMC fluorogenic substrate cleavage; inhibition, % at 5 µM;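 active = inhibition at or above 40%; inactive = inhibition below 40%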
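System: human alpha-thrombin protein; Compound dosing: one concentration per compound, 5 µM, with 0.2% DMSO; Timing: reaction at room temperature; Technique: AMC fluorescence, 355/460 nm; Controls: enzyme without compound as high, wells lacking enzyme as low.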
EP2 antag: inhibitors of human EP2 prostaglandin E2 receptor. 0.52% of 260,000 active. AID 1422. C6 glioma cells expressing human EP2, cAMP TR-FRET; cells stimulated with saturating PGE2. inhibition, % at 25 µM;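 active = percent inhibition above 40 after rounding to a whole number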;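 also: rat C6 glioma host cells with rolipram phosphodiesterase inhibitor present; the protocol text gives 20 µM as final concentration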
Each line names hits and unclear results; the compound was inactive in the other large screens. Sampled rows, rich in hits. Any-hit rate of the full collection: about 2.1%.

COc1cc(C=O)ccc1Oc1nc(Nc2ccc(F)cc2F)nc(N2CCOCC2)n1	hK5 inh 63
COc1ccccc1CNn1cnnc1	none (no result: FXIIa inh, hK5 inh, FXIa inh 1536, thrombin 1536)
O=C(NCCNC(=O)c1cc(OCC(F)(F)F)ccc1OCC(F)(F)F)Nc1ccc(OC(F)(F)F)cc1	hK5 inh 49
N#Cc1nc(-c2ccccc2Cl)oc1N1CCCCC1	EP2 modulator 63
CC1=NNC(=S)NCCCN2CCN(CCCNC(=S)NN=C(C)C=NNC(=S)NCCCN3CCN(CCCNC(=S)NN=C1)CC3)CC2	EP2 antag 45 (no result: FXIIa inh, hK5 inh, FXIa inh 1536, thrombin 1536)
O=C(O)CN1C(=O)/C(=C/c2ccc(N3CCCCC3)o2)SC1=S	FXIIa inh 72, hK5 inh 45
COc1ccc(-c2oc3c(CC=C(C)C)c(O[C@@H]4O[C@H](CO)[C@@H](O)[C@H](O)[C@H]4O)cc(O)c3c(=O)c2O[C@@H]2O[C@@H](C)[C@H](O)[C@@H](O)[C@H]2O)cc1	none (no result: FXIIa inh, hK5 inh, FXIa inh 1536, thrombin 1536)
CC(=O)C(C)n1c(CN2CCCCC2)nc2c1c(=O)n(C)c(=O)n2C (stereo unspecified)	none (no result: FXIIa inh, hK5 inh, FXIa inh 1536, thrombin 1536)
CCCOc1ccc(/C=N/NC(=O)C2CCCN2S(=O)(=O)c2ccc(Cl)cc2)cc1 (stereo unspecified)	hK5 inh 49
Cc1cccc(N(CC(=O)Nc2ccccc2-c2ccccc2)S(=O)(=O)c2ccccc2)c1C	EP2 modulator 64
O=C(O)c1ccc(CNCc2ccccc2Cl)cc1	none
Cc1nn(CC(=O)NC(C)C)c(=O)c2cc3occc3n12	none (no result: FXIIa inh, hK5 inh, FXIa inh 1536, thrombin 1536)
Cc1cc(NC(=O)c2nc3ncccn3n2)c2ccccc2n1	none (no result: FXIIa inh, hK5 inh, FXIa inh 1536, thrombin 1536)
CCOc1ccccc1C(=O)Nc1nc2c(s1)C(=O)CC(C)(C)C2	EP2 antag 69 (no result: FXIIa inh, hK5 inh, FXIa inh 1536, thrombin 1536)
COc1ccc2nc3sc(C(=O)N4c5ccccc5CC4C)c(N)c3cc2c1 (stereo unspecified)	none (no result: FXIIa inh, hK5 inh, FXIa inh 1536, thrombin 1536)
CCN(CC)CCN1C(=O)c2ccccc2NC1c1ccccc1F (stereo unspecified)	hK5 inh 41
Cc1cc(C)c(NC(=O)c2ccoc2C)c(C)c1	hK5 inh 61
CCCC(=O)NNC(=O)c1ccoc1C	FXIIa inh 40
CC1CCCCN1C(=O)CSc1nc2ccccc2n1CC(=O)N1CCCCC1 (stereo unspecified)	none (no result: FXIIa inh, hK5 inh, FXIa inh 1536, thrombin 1536)
CCCCOC(=O)CSCC(=O)N1N=C(c2cccs2)CC1c1ccc(F)cc1 (stereo unspecified)	EP2 antag 50
COc1ccccc1OCCCC(=O)Nc1sc2c(c1C#N)CCCC2	none (no result: FXIIa inh, hK5 inh, FXIa inh 1536, thrombin 1536)
COc1ccc(S(=O)(=O)N2CCC(C(=O)Nc3ccc(C)cc3)CC2)cc1OC	none (no result: FXIIa inh, hK5 inh, FXIa inh 1536, thrombin 1536)
CSc1nnc2n(CC(=O)N3C(C)CCCC3C)c3ccccc3n12 (stereo unspecified)	none (no result: FXIIa inh, hK5 inh, FXIa inh 1536, thrombin 1536)
COc1cc(C)c2c(c1C=O)Oc1c(c(C)c(O)c3c1C(O)OC3=O)OC2=O (stereo unspecified)	none
COC(=O)CNC(=O)C(Cc1c[nH]c2ccccc12)NC(=O)OC(C)(C)C (stereo unspecified)	hK5 inh 44
N=c1sc2ccccc2n1-c1ccccc1	EP2 modulator 61
COc1ccc(C2/C(=C(/O)c3ccc(C)cc3)C(=O)C(=O)N2CCCN2CCOCC2)c(OC)c1 (stereo unspecified)	none (no result: FXIIa inh, hK5 inh, FXIa inh 1536, thrombin 1536)
CCOCC(=O)Nc1nc2c(s1)C(=O)CC(C)(C)C2	none
Cc1ccc(NC(=O)C(C)N2CCOCC2)c(C(=O)c2ccccc2)c1 (stereo unspecified)	hK5 inh 43
COc1cc2cc(C)c(SCC(=O)Nc3ccccc3Br)nc2cc1OC	none (no result: FXIIa inh, hK5 inh, FXIa inh 1536, thrombin 1536)
CCn1c(SCC(=O)Nc2ccc(Cl)cc2)nc2ccccc2c1=O	none (no result: FXIIa inh, hK5 inh, FXIa inh 1536, thrombin 1536)
Cc1ccccc1CN(C)CC(=O)Nc1ccccc1-c1ccccc1	none
O=C(c1ccc(N2CCCC2=O)cc1)N1CCCCCC1	FXIIa inh 57
Cc1[nH]c2ccc(-c3nnc(SCC(=O)N(C)c4nc(-c5ccccc5)cs4)o3)cc2c1C	none (no result: FXIIa inh, hK5 inh, FXIa inh 1536, thrombin 1536)
CC(C)CNC(=O)Nc1ccc(F)c(Cl)c1	FXIa inh 1536 52
NS(=O)(=O)c1ccc(N=Nc2cc3ccccc3c(C(=O)O)c2O)cc1	EP2 antag 45 (no result: FXIIa inh, hK5 inh, FXIa inh 1536, thrombin 1536)
Cc1ccc(C)n1-c1ccc(-c2nnc3n2CCCCC3)s1	EP2 antag 59
Fc1ccc(-c2csc3ncnc(N4CCc5ccccc5C4)c23)cc1	EP2 modulator 64
O=C(c1ccco1)N1N=C(c2ccncc2)CC1(O)C(F)(F)F (stereo unspecified)	none
O=C(c1cccc(-n2cnnn2)c1)N1C2CCC1CC(c1ccc(F)cc1)C2 (stereo unspecified)	none (no result: FXIIa inh, hK5 inh, FXIa inh 1536, thrombin 1536, EP2 antag)
COc1ccccc1NC(=O)c1ccc(NC(=O)CN(C)Cc2ccccc2F)cc1	none
Cn1c(=O)[nH]c(=O)c2c1nc(N1CCOCC1)n2Cc1ccccc1F	none (no result: FXIIa inh, hK5 inh, FXIa inh 1536, thrombin 1536)
CCCc1nc(-c2ccc(-c3ccc(C)cc3)nc2OCC)no1	EP2 modulator 69 (no result: FXIIa inh, hK5 inh, FXIa inh 1536, thrombin 1536)
C=CCNc1oc(-c2ccc(OCC)cc2)nc1C#N	none
COc1ccc(NC(=O)N(Cc2ccc(C)cc2)Cc2cc3ccc(C)c(C)c3[nH]c2=O)cc1	none (no result: FXIIa inh, hK5 inh, FXIa inh 1536, thrombin 1536)
CCC(C)NC(=O)CCSc1nc(-c2ccco2)cc(C(F)(F)F)n1 (stereo unspecified)	none (no result: FXIIa inh, hK5 inh, FXIa inh 1536, thrombin 1536)
CC(=O)Nc1ccc(-n2nnnc2SCC(=O)Nc2cccc(C)c2)cc1	none (no result: FXIIa inh, hK5 inh, FXIa inh 1536, thrombin 1536)
Nc1cc2c(nc3c4ccccc4c(N)cc3[n+]2-c2cccc3ccccc23)c2ccccc12 (tested in a mixture with another compound)	EP2 antag 54 (no result: FXIIa inh, hK5 inh, FXIa inh 1536, thrombin 1536)
CCOc1ccc(-c2nc(C#N)c(NCC(C)C)o2)cc1	hK5 inh 151
Nc1nc(-c2ccc3ccccc3c2)cc(-c2cc(-c3ccc4ccccc4c3)nc(N)n2)n1	EP2 antag 51 (no result: FXIIa inh, hK5 inh, FXIa inh 1536, thrombin 1536)
O=C(Nc1ccc(F)cc1)Nc1cc(OCC(F)(F)F)cc(OCC(F)(F)F)c1	FXIIa inh 55
Cc1cc2c(cc3c(=O)n(CC(=O)N(C4CCCCC4)C4CCCCC4)nc(C)n32)o1	none (no result: FXIIa inh, hK5 inh, FXIa inh 1536, thrombin 1536)
O=C(N/N=C/c1ccco1)c1ccccc1OCc1ccccc1Cl	none
COc1ccccc1NC(=O)Nc1nn(C)c2cccc(OC)c12	EP2 modulator 75
CCOC(=O)N1CCN(c2cc(Cl)c(C#N)cc2F)CC1	none (no result: FXIIa inh, hK5 inh, FXIa inh 1536, thrombin 1536)
CNC(=O)NNC(=O)c1nc(-c2ccccc2)c(C)o1	hK5 inh 42
C/C(=N\NS(=O)(=O)c1ccc(C)c([N+](=O)[O-])c1)c1cc2ccccc2o1	hK5 inh 107
COc1ccc2c(c1)c(/C=N/Nc1nc3ccccc3[nH]1)c(C)n2C	EP2 antag 49
O=C1CCCN1c1ccc(CN2CCC(O)(c3ccccc3F)CC2)cc1	none (no result: FXIIa inh, hK5 inh, FXIa inh 1536, thrombin 1536)
Cc1c(NS(=O)(=O)c2ccc(Cl)c(C(=O)OCC(=O)NCc3ccco3)c2)c(=O)n(-c2ccccc2)n1C	thrombin 1536 46
Cc1cccc(NC(=S)NC(=O)/C=C/c2ccccc2)n1	thrombin 1536 50
Fc1ccc(-c2csc3ncnc(Nc4ccc(N5CCOCC5)cc4)c23)cc1	hK5 inh 42
c1cncc(-c2noc(-c3cccc4ccccc34)n2)c1	none
CN(C)S(=O)(=O)c1ccc(Nc2ccc(O)c3c2C(=O)c2c([N+](=O)[O-])ccc(O)c2C3=O)cc1	EP2 antag 59 (no result: FXIIa inh, hK5 inh, FXIa inh 1536, thrombin 1536)

Assay outcomes deposited in PubChem by several laboratories.
